Laboratory results reported in ChEMBL document CHEMBL3817745, “Structure-Activity Relationship for the 4(3H)-Quinazolinone Antibacterials” (J Med Chem, 2016).
In brackets after ≈: the same amount, converted by molar mass.

Columns and labels:
Staphylococcus aureus [1] = experiment: Antibacterial activity against methicillin-susceptible Staphylococcus aureus ATCC 29213 incubated for 16 to 20 hrs by microdilution method; assay type: functional
Staphylococcus aureus [2] = experiment: Antibacterial activity against methicillin resistant Staphylococcus aureus ATCC 27660 infected in ICR mouse model of peritonitis assessed as mouse survival at 5 mg/kg, iv administered at 30 mins and 4.5 hrs post infection measured for 48 hrs relative to control; assay type: functional
Mus musculus = experiment: AUC (0 to last) in ICR mouse peritonitis model infected with methicillin resistant Staphylococcus aureus ATCC 27660 at 10 mg/kg, iv administered as single dose measured up to 8 hrs by UPLC analysis; assay type: ADME, organism-based; parameters: dose 10 mg/kg, time 0 - last, route intravenous; conditions: in vivo, 8 h
Outline: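 Fast PK: female ICR mice (n = 2 per time point) given single tail-vein iv injection at 5, 10 or 20 mg/kg in 25% DMSO/65% propylene glycol/10% water (2.5, 5 or 10 mg/mL); terminal cardiac blood at 5 min, 40 min, 2, 4, 8 h; plasma analysed by UPLC with internal standard calibration.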

HepG2 = experiment: Cytotoxicity against human HepG2 cells incubated for 16 hrs by XTT assay; assay type: cell-based; conditions: HepG2, 16 h
Outline: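 HepG2 cells were tested with an XTT viability read-out, in triplicate. IC50 was obtained by nonlinear regression.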

[3] = Hemolytic activity against human RBC at 64 ug/ml relative to control; assay type: ADME, cell-based, Erythrocyte; conditions: erythrocyte
Outline: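 Hemolysis was measured at a fixed 64 μg/mL on a 10% red-cell suspension from heparinized human blood. Triton-X served as the positive control, and results are given as percent hemolysis.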

Staphylococcus aureus [4] = experiment: Antibacterial activity against mecA-positive methicillin/oxacillin/tetracycline-resistant Staphylococcus aureus ATCC 27660 incubated for 16 to 20 hrs by microdilution method; assay type: functional
Staphylococcus aureus [5] = experiment: Antibacterial activity against mecA-positive multidrug resistant Staphylococcus aureus COL NRS100 incubated for 16 to 20 hrs by microdilution method; assay type: functional
Staphylococcus aureus [6] = experiment: Antibacterial activity against mecA-positive multidrug resistant Staphylococcus aureus NRS119 incubated for 16 to 20 hrs by microdilution method; assay type: functional
Staphylococcus aureus [7] = experiment: Antibacterial activity against mecA-positive multidrug resistant Staphylococcus aureus NRS120 incubated for 16 to 20 hrs by microdilution method; assay type: functional
Staphylococcus aureus [8] = experiment: Antibacterial activity against vancomycin/methicillin-resistant Staphylococcus aureus VRS1 clinical isolate incubated for 16 to 20 hrs by microdilution method; assay type: functional
[9] = test system: Staphylococcus epidermidis; experiment: Antibacterial activity against Staphylococcus epidermidis ATCC 35547 incubated for 16 to 20 hrs by microdilution method; assay type: functional
Outline: (§1)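 CLSI broth microdilution. 2-fold serial dilutions were made in cation-adjusted Mueller–Hinton broth, with 5% lysed horse blood added for Streptococcus strains, in triplicate. Inoculum 5×10^5 CFU/mL. Plates incubated 36 °C for 16–20 h. MIC taken as the lowest concentration visibly inhibiting growth.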

Streptococcus oralis = experiment: Antibacterial activity against Streptococcus oralis ATCC 9811 incubated for 16 to 20 hrs by microdilution method; assay type: functional; outline: as §1
Streptococcus pyogenes = experiment: Antibacterial activity against Streptococcus pyogenes ATCC 49399 incubated for 16 to 20 hrs by microdilution method; assay type: functional; outline: as §1
Bacillus cereus = experiment: Antibacterial activity against Bacillus cereus ATCC 13061 incubated for 16 to 20 hrs by microdilution method; assay type: functional; outline: as §1
Bacillus licheniformis = experiment: Antibacterial activity against Bacillus licheniformis ATCC 12759 incubated for 16 to 20 hrs by microdilution method; assay type: functional; outline: as §1
Enterococcus faecalis [10] = experiment: Antibacterial activity against methicillin-susceptible Enterococcus faecalis ATCC 29212 incubated for 16 to 20 hrs by microdilution method; assay type: functional; outline: as §1
Enterococcus faecalis [11] = experiment: Antibacterial activity against vancomycin-resistant Enterococcus faecalis 99 clinical isolate incubated for 16 to 20 hrs by microdilution method; assay type: functional
Enterococcus faecium = experiment: Antibacterial activity against Enterococcus faecium NCTC 7171 incubated for 16 to 20 hrs by microdilution method; assay type: functional; outline: as §1
Staphylococcus aureus [12] = experiment: Antibacterial activity against methicillin-resistant Staphylococcus aureus NRS70 incubated for 16 to 20 hrs by microdilution method; assay type: functional
Staphylococcus aureus [13] = experiment: […] activity against methicillin-susceptible Staphylococcus aureus ATCC 29213; assay type: functional; conditions: read-out: MBC99.9
Staphylococcus aureus [14] = experiment: […] activity against multidrug resistant Staphylococcus aureus ATCC 27660; assay type: functional; conditions: read-out: MBC99.9
Staphylococcus aureus [15] = experiment: […] activity against methicillin-resistant Staphylococcus aureus NRS70; assay type: functional; conditions: read-out: MBC99.9
Staphylococcus aureus [16] = experiment: Bactericidal activity against methicillin-susceptible Staphylococcus aureus ATCC 29213 assessed as bacterial count at >=1 ug/ml (reference value: 1x10^6 CFU/ml); assay type: functional
[17] = Protein binding in human plasma at 20 uM after 2 hrs by UPLC based equilibrium dialysis method; assay type: ADME, cell-free
Outline: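 Human plasma was tested by rapid equilibrium dialysis at a final compound concentration of 20 μM. Dialysis ran 2 h at 37 °C on an orbital shaker. Samples were quenched in acetonitrile with internal standard and quantified by UPLC with MRM detection. Triplicate, each measured in duplicate.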

Klebsiella pneumoniae = experiment: Antibacterial activity against Klebsiella pneumoniae ATCC 700603 incubated for 16 to 20 hrs by microdilution method; assay type: functional; outline: as §1
Acinetobacter baumannii = experiment: Antibacterial activity against Acinetobacter baumannii ATCC 17961 incubated for 16 to 20 hrs by microdilution method; assay type: functional; outline: as §1
Pseudomonas aeruginosa = experiment: Antibacterial activity against Pseudomonas aeruginosa […] incubated for 16 to 20 hrs by microdilution method; assay type: functional; outline: as §1
Escherichia coli = experiment: Antibacterial activity against Escherichia coli ATCC 25922 incubated for 16 to 20 hrs by microdilution method; assay type: functional; outline: as §1
Klebsiella aerogenes = experiment: Antibacterial activity against Enterobacter aerogenes ATCC 35029 incubated for 16 to 20 hrs by microdilution method; assay type: functional; outline: as §1

C#Cc1ccc(/C=C/c2nc3ccccc3c(=O)n2-c2cccc(C(=O)O)c2)cc1
MIC (Staphylococcus aureus [1]): 0.03 µg/mL (≈ 0.0764 µM) | Efficacy (Staphylococcus aureus [2]): >50% | AUClast (Mus musculus): 1540 µg·min/mL | IC50 (HepG2): 82 µg/mL (≈ 209 µM) | Activity [3]: < 1% | MIC (Staphylococcus aureus [4]): 0.06 µg/mL (≈ 0.153 µM) | MIC (Staphylococcus aureus [5]): 0.25 µg/mL (≈ 0.637 µM) | MIC (Staphylococcus aureus [6]): 0.06 µg/mL (≈ 0.153 µM) | MIC (Staphylococcus aureus [7]): 0.5 µg/mL (≈ 1.27 µM) | MIC (Staphylococcus aureus [8]): 0.5 µg/mL (≈ 1.27 µM) | MIC [9]: 0.008 µg/mL (≈ 0.0204 µM) | MIC (Streptococcus oralis): 128 µg/mL (≈ 326 µM) | MIC (Streptococcus pyogenes): 128 µg/mL (≈ 326 µM) | MIC (Bacillus cereus): 128 µg/mL (≈ 326 µM) | MIC (Bacillus licheniformis): 128 µg/mL (≈ 326 µM) | MIC (Enterococcus faecalis [10]): > 128 µg/mL | MIC (Enterococcus faecalis [11]): 128 µg/mL (≈ 326 µM) | MIC (Enterococcus faecium): > 128 µg/mL | MIC (Staphylococcus aureus [12]): 0.03 µg/mL (≈ 0.0764 µM) | MBC (Staphylococcus aureus [13]): 0.125 µg/mL (≈ 0.319 µM) | MBC (Staphylococcus aureus [14]): 1 µg/mL (≈ 2.55 µM) | MBC (Staphylococcus aureus [15]): 0.5 µg/mL (≈ 1.27 µM) | Activity (Staphylococcus aureus [16]): <=500 CFU/ml | PPB [17]: 99.6% | MIC (Klebsiella pneumoniae): ≥ 16 µg/mL | MIC (Acinetobacter baumannii): ≥ 16 µg/mL | MIC (Pseudomonas aeruginosa): ≥ 16 µg/mL | MIC (Escherichia coli): ≥ 16 µg/mL | MIC (Klebsiella aerogenes): ≥ 16 µg/mL
